Data taken from ChEMBL document CHEMBL1122118, “Novel opiates and antagonists. 4. 7-Alkanoylhydromorphones” (1982).
Calls of active or inactive are those of the source. The rule behind the calls is not given here.

Tests used:
Rattus norvegicus [1] = species: Rattus norvegicus; experiment: Antagonistic activity was measured by Rat tail-flick morphine antagonist procedure; assay type: functional
In short: (§1)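 Rat tail-flick test: the compound's ability to block analgesia from a fixed challenge dose of morphine was scored across a dose-response.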

Mus musculus [2] = species: Mus musculus; experiment: Agonistic activity by mouse acetic acid writhing test.; assay type: functional
Rattus norvegicus [3] = experiment: Antagonistic activity was measured by Rat tail-flick morphine antagonist procedure; IA is Inactive at highest dose tested (10 mg/Kg); assay type: functional, organism-based; in short: as §1
Mus musculus [4] = experiment: Agonistic activity was measured by Mouse acetic acid writhing test; IA is Inactive at highest dose tested (10 mg/Kg); assay type: functional, organism-based
Rattus norvegicus [5] = species: Rattus norvegicus; experiment: Antagonistic activity was measured by Rat tail-flick morphine antagonist procedure; unable to achieve satisfactory dose response; assay type: functional, organism-based; in short: as §1

Row | SMILES | AD50 (Rattus norvegicus [1]) | ED50 (Mus musculus [2]) | further results
1 | COc1ccc2c3c1OC1C(=O)C(C(C)=O)CC4C(C2)N(CC2CC2)CCC314 (stereo not drawn) | >10 mg/kg | > 10 mg/kg | 
2 | O=C(c1ccc(F)cc1)C1CC2C3Cc4ccc(O)c5c4C2(CCN3CC2CC2)C(O5)C1=O (stereo not drawn) | ~10 mg/kg | > 10 mg/kg | 
3 | CCCCCCC(=O)C1CC2C3Cc4ccc(O)c5c4C2(CCN3CC2CC2)C(O5)C1=O (stereo not drawn) |  | 0.4 mg/kg | AD50 (Rattus norvegicus [3]): inactive
4 | COc1ccc2c3c1OC1C(=O)C(C(C)=O)CC4C(C2)N(C)CCC314 (stereo not drawn) |  | 23.5 mg/kg | 
5 | COc1ccc2c3c1OC1C(=O)C(C(=O)c4ccc(F)cc4)CC4C(C2)N(CC2CC2)CCC314 (stereo not drawn) | >10 mg/kg |  | ED50 (Mus musculus [4]): inactive
6 | CCC(=O)C1CC2C3Cc4ccc(O)c5c4C2(CCN3CC2CC2)C(O5)C1=O (stereo not drawn) | 0.52 mg/kg |  | ED50 (Mus musculus [4]): inactive
7 | CCC(=O)C1CC2C3Cc4ccc(OC)c5c4C2(CCN3CC2CC2)C(O5)C1=O (stereo not drawn) | 6.5 mg/kg | > 10 mg/kg | 
8 | CCCC(=O)C1CC2C3Cc4ccc(O)c5c4C2(CCN3C)C(O5)C1=O (stereo not drawn) |  | 5.2 mg/kg | 
9 | CCCCC(=O)C1CC2C3Cc4ccc(O)c5c4C2(CCN3CC2CC2)C(O5)C1=O (stereo not drawn) | 3.3 mg/kg |  | 
10 | CC(=O)C1CC2C3Cc4ccc(O)c5c4C2(CCN3CC2CC2)C(O5)C1=O (stereo not drawn) | 1.3 mg/kg | 4 mg/kg | 
11 | CCCCCC(=O)C1CC2C3Cc4ccc(OC)c5c4C2(CCN3CC2CC2)C(O5)C1=O (stereo not drawn) |  |  | AD50 (Rattus norvegicus [3]): inactive
12 | CCCC(=O)C1CC2C3Cc4ccc(OC)c5c4C2(CCN3C)C(O5)C1=O (stereo not drawn) |  |  | ED50 (Mus musculus [4]): inactive
13 | COc1ccc2c3c1OC1C(=O)C(C(=O)c4ccccc4)CC4C(C2)N(CC2CC2)CCC314 (stereo not drawn) | 8 mg/kg |  | 
14 | COc1ccc2c3c1OC1C(=O)CCC4C(C2)N(CC2CC2)CCC314 (stereo not drawn) | 3.4 mg/kg | 17 mg/kg | 
15 | CC(C)C(=O)C1CC2C3Cc4ccc(O)c5c4C2(CCN3CC2CC2)C(O5)C1=O (stereo not drawn) | 0.81 mg/kg |  | 
16 | CCCC(=O)C1CC2C3Cc4ccc(OC)c5c4C2(CCN3CC2CC2)C(O5)C1=O (stereo not drawn) | 8.1 mg/kg | 2.8 mg/kg | 
17 | CCCCCC(=O)C1CC2C3Cc4ccc(O)c5c4C2(CCN3CC2CC2)C(O5)C1=O (stereo not drawn) | 22 mg/kg |  | 
18 | CCCC(=O)C1CC2C3Cc4ccc(O)c5c4C2(CCN3CC2CC2)C(O5)C1=O (stereo not drawn) | 2.6 mg/kg |  | 
19 | CC(C)(C)CC(=O)C1CC2C3Cc4ccc(O)c5c4C2(CCN3CC2CC2)C(O5)C1=O (stereo not drawn) | >10 mg/kg |  | ED50 (Mus musculus [4]): inactive
20 | O=C1CCC2C3Cc4ccc(O)c5c4C2(CCN3CC2CC2)C1O5 (stereo not drawn) | 0.19 mg/kg | 1.3 mg/kg | 
21 | COc1ccc2c3c1OC1C(=O)C(C(=O)C(C)C)CC4C(C2)N(CC2CC2)CCC314 (stereo not drawn) | 2.8 mg/kg |  | 
22 | CN1CC[C@]23c4c5ccc(O)c4O[C@H]2[C@@H](O)C=C[C@H]3[C@H]1C5 [MORPHINE] |  | 0.79 mg/kg | 
23 | CCCCCCC(=O)C1CC2C3Cc4ccc(OC)c5c4C2(CCN3CC2CC2)C(O5)C1=O.Cl (stereo not drawn) | >10 mg/kg | > 10 mg/kg | 
24 | CN1CC[C@]23c4c5ccc(O)c4O[C@H]2C(=O)CC[C@H]3[C@H]1C5 [HYDROMORPHONE] |  | 0.08 mg/kg | 
25 | O=C(c1ccccc1)C1CC2C3Cc4ccc(O)c5c4C2(CCN3CC2CC2)C(O5)C1=O (stereo not drawn) | 0.24 mg/kg |  | 
26 | CO[C@@]12CC[C@@]3(C[C@@H]1[C@](C)(O)C(C)(C)C)[C@H]1Cc4ccc(O)c5c4[C@@]3(CCN1CC1CC1)[C@H]2O5 [BUPRENORPHINE] |  | 0.13 mg/kg | AD50 (Rattus norvegicus [5]): unable to achieve satisfactory dose response
27 | COc1ccc2c3c1O[C@H]1C(=O)CC[C@H]4[C@@H](C2)N(C)CC[C@]314 [HYDROCODONE] |  | 1.06 mg/kg | 
28 | CCCCC(=O)C1CC2C3Cc4ccc(OC)c5c4C2(CCN3CC2CC2)C(O5)C1=O (stereo not drawn) |  | > 10 mg/kg | AD50 (Rattus norvegicus [3]): inactive
29 | CCCCCC(=O)C1CC2C3Cc4ccc(OC)c5c4C2(CCN3C)C(O5)C1=O (stereo not drawn) |  | 4 mg/kg | 
